For orientation: EC50 means the concentration needed to bring the measured effect to its halfway point.

Experiment [1] is described as follows: Selectivity ratio of EC50 for human ARN-8 cells-derived from human A375 cells under dark condition measured after 24 hrs by MTT assay to EC50 for human ARN-8 cells-derived from human A375 cells pretreated for 4 hrs followed by light irradiation of 10 J/cm2 at 414 nm measured after 20 hrs by MTT assay. In kind it is functional, ARN-8 cell. An outline of the steps: (§1)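 Ratio of dark EC50 to EC50 after 414 nm irradiation (10 J/cm²). MTT read-out; compound exposure 4 h before irradiation. Each dark value is paired with the matching post-irradiation incubation (20 h or 68 h).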
For orientation: Tetrazolium assays rely on reduction of a dye to a coloured formazan, in cell work by metabolically active cells.

Experiment [2] deals with ARN-8 cell. Put plainly: Induction of DNA damage in human ARN-8 cells-derived from human A375 cells assessed as increase in H2AX phosphorylation at Ser139 at 0.5 to 1 uM pretreated for 4 hrs followed by light irradiation of upto 10 J/cm2 at 414 nm measured after 20 hrs by Western blot analysis. In kind it is functional, cell-based. The conditions noted are these: dose 0.5-1 µM, time 24.0 hrs. An outline of the steps:
(§2)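 Compound exposure 4 h, then 414 nm irradiation, then 20 h further incubation. Lysates made in RIPA buffer, separated by SDS-PAGE and blotted to nitrocellulose. Primary antibodies in TBS with 4 % BSA and 0.1 % Tween 20, incubated overnight. Peroxidase secondary antibody with chemiluminescent detection. GAPDH served as loading control.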
For orientation: In western blotting, separated proteins are transferred to a membrane and probed.

The nature of experiment [3]: Cytotoxicity against ARN-8 cells-derived from human A375 cells pretreated for 4 hrs followed by light irradiation of 10 J/cm2 at 414 nm measured after 68 hrs by MTT assay. In kind it is functional, cell-based. The conditions noted are these: ARN-8 cell, light or radiation study. An outline of the steps:
(§3)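 Cells grown in phenol red-free DMEM with 10 % FBS, penicillin/streptomycin, 37 °C, 5 % CO₂. Compound added 24 h after plating and incubated 4 h. Irradiated cells received 414 nm LED light at 20 mW/cm², 10 J/cm², then were incubated 20 h or 68 h more. Dark plates were run in parallel without irradiation. MTT was added for 4 h, formazan dissolved in 10 % SDS, absorbance read at 570 nm. EC50 ± SD.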

Experiment [4] concerns G-361. Put plainly: Cytotoxicity against human G361 cells under dark condition measured after 24 hrs by MTT assay. In kind it is functional, cell-based. The conditions noted are these: G-361, 24 h. The method, boiled down: as §3
For experiment [5], the system named is ARN-8 cell. Briefly: Induction of apoptosis in human ARN-8 cells-derived from human A375 cells assessed as increase in cleaved BAX level upto 4 uM pretreated for 4 hrs followed by light irradiation of 10 J/cm2 at 414 nm measured after 20 hrs by Western blot analysis. In kind it is functional, cell-based. The conditions noted are these: time 24.0 hrs. An outline of the steps:
as §2

The nature of experiment [6]: Induction of singlet oxygen generation in aqueous solution at 5 uM at light irradiation of 10 J/cm2. In kind it is functional. The method, boiled down: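 Water solutions of compound mixed with SOSG, DHR123 or HPF probe, each at a final 5 µM, without cells or medium. Irradiated with blue light at 10 J/cm² and fluorescence read immediately at 490/525 nm.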
The subject of experiment [7] is ARN-8 cell. Briefly: Induction of apoptosis in human ARN-8 cells-derived from human A375 cells assessed as decrease in Bcl-2 level upto 4 uM pretreated for 4 hrs followed by light irradiation of 10 J/cm2 at 414 nm measured after 20 hrs by Western blot analysis. The conditions noted are these: time 24.0 hrs. In kind it is functional, cell-based. The method, boiled down: as §2

The subject of experiment [8] is G-361. Briefly: Induction of ROS production in human G361 cells upto 4 uM pretreated for 4 hrs followed by light irradiation of 5 to 10 J/cm2 measured immediately in presence of N-acetylcysteine by CM-H2DCFA probe based analysis. In kind it is functional, cell-based. The method, boiled down:
(§4)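 Cells loaded next day with 5 µM CM-H₂DCFDA for 30 min, then placed in prewarmed PBS with 5 mM glucose. Compound exposure 4 h, followed by 414 nm irradiation at 5 or 10 J/cm²; dark samples run in parallel. Fluorescence read immediately at 492/530 nm. NAC (5 mM) pretreatment for 10 min gave negative controls. RFU normalised to untreated dark control.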

The test system of experiment [9] is ARN-8 cell. Briefly: Induction of ROS production in human ARN-8 cells-derived from human A375 cells pretreated for 4 hrs followed by light irradiation of 5 to 10 J/cm2 measured immediately by CM-H2DCFA probe based analysis. In kind it is functional. The conditions noted are these: dose <= 4.0 µM. The method, boiled down:
as §4

In experiment [10] the test system is G-361. Put plainly: Induction of apoptosis in human G361 cells assessed as increase in cleaved BAX level upto 4 uM pretreated for 4 hrs followed by light irradiation of 10 J/cm2 at 414 nm measured after 20 hrs by Western blot analysis. In kind it is functional, cell-based. The conditions noted are these: time 24.0 hrs. An outline of the steps: as §2
The test system of experiment [11] is G-361. Briefly: Cytotoxicity against human G361 cells pretreated for 4 hrs followed by light irradiation of 10 J/cm2 at 414 nm measured after 68 hrs by MTT assay. In kind it is functional, cell-based. The conditions noted are these: G-361, light or radiation study. An outline of the steps:
as §3

Experiment [12] in a line: Selectivity ratio of EC50 for human ARN-8 cells-derived from human A375 cells under dark condition measured after 72 hrs by MTT assay to EC50 for human ARN-8 cells-derived from human A375 cells pretreated for 4 hrs followed by light irradiation of 10 J/cm2 at 414 nm measured after 68 hrs by MTT assay. In kind it is functional, ARN-8 cell. The method, boiled down: as §1

The subject of experiment [13] is ARN-8 cell. Briefly: Downregulation of p53 level in human ARN-8 cells-derived from human A375 cells at higher concentration pretreated for 4 hrs followed by light irradiation of 10 J/cm2 at 414 nm measured after 20 hrs by fluorescence based assay. The conditions noted are these: time 24.0 hrs. In kind it is functional.
For experiment [14], the system named is G-361. Put plainly: Induction of oxidative stress in human G361 cells assessed as increase in HO-1 level upto 4 uM under dark condition by immunoblot analysis. In kind it is functional, cell-based.
Experiment [15] can be described thus: Selectivity ratio of EC50 for human BJ cells under dark condition measured after 72 hrs by MTT assay to EC50 for human G361 cells pretreated for 4 hrs followed by light irradiation of 10 J/cm2 at 414 nm measured after 68 hrs by MTT assay. In kind it is functional. The method, boiled down: as §1
Experiment [16] is described as follows: Cytotoxicity against human ARN-8 cells-derived from human A375 cells under dark condition measured after 24 hrs by MTT assay. In kind it is functional, cell-based. The conditions noted are these: ARN-8 cell. An outline of the steps: as §3
Experiment [17] relates to ARN-8 cell. Briefly: Induction of ROS production in human ARN-8 cells-derived from human A375 cells assessed as increase in singlet oxygen level upto 4 uM pretreated for 4 hrs followed by replacement of medium containing probe without compound for 30 mins and subsequent light irradiation of 5 to 10 J/cm2 measured immediately by DHR-123 probe based analysis. In kind it is functional. The method, boiled down:
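Compound exposure 4 h, then medium replaced with PBS containing 5 µM DHR123 probe for 30 min. Probe removed, cells in PBS irradiated at 5 or 10 J/cm², dark samples in parallel. Fluorescence read immediately at 490/525 nm.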

The nature of experiment [18]: Cytotoxicity against human ARN-8 cells-derived from human A375 cells under dark condition measured after 72 hrs by MTT assay. In kind it is functional, cell-based. The conditions noted are these: ARN-8 cell. The method, boiled down: as §3
Experiment [19] relates to G-361. Briefly: Cytotoxicity against human G361 cells under dark condition measured after 72 hrs by MTT assay. In kind it is functional, cell-based. The conditions noted are these: G-361, 72 h. The method, boiled down:
as §3

The subject of experiment [20] is G-361. Briefly: Induction of apoptosis in human G361 cells assessed as decrease in Mcl-1 level upto 4 uM pretreated for 4 hrs followed by light irradiation of 10 J/cm2 at 414 nm measured after 20 hrs by Western blot analysis. In kind it is functional, cell-based. The conditions noted are these: time 24.0 hrs. The method, boiled down:
as §2

In experiment [21] the test system is G-361. Briefly: Induction of DNA damage in human G361 cells assessed as increase in H2AX phosphorylation at Ser139 at 0.5 to 1 uM pretreated for 4 hrs followed by light irradiation of upto 10 J/cm2 at 414 nm measured after 20 hrs by Western blot analysis. The conditions noted are these: dose 0.5-1 µM, time 24.0 hrs. In kind it is functional, cell-based. An outline of the steps:
as §2

Experiment [22] deals with ARN-8 cell. Put plainly: Upregulation of Mcl-1 level in human ARN-8 cells-derived from human A375 cells upto 4 uM pretreated for 4 hrs followed by light irradiation of 10 J/cm2 at 414 nm measured after 20 hrs by Western blot analysis. In kind it is functional, cell-based. The conditions noted are these: time 24.0 hrs. The method, boiled down:
as §2

The structures appear in SMILES notation. Activity calls are given as the source filed them. The rule behind the calls is not given here.

As for `COc1ccc(/C=C/C2=Nc3ccc4ccccc4c3C2(C)C)cc1[N+](=O)[O-]`, the “Ratio EC50” value in [1] is listed as “>=15”; in experiment [12] it was over 28; in [15], over 40. For the same molecule, the result in the experiment with ARN-8 cell [2], in the experiment with ARN-8 cell [5], with ARN-8 cell [7], in the experiment on G-361 [10], with ARN-8 cell [13] and with G-361 [14] was Active. Besides, the outcome in the experiment with G-361 [20], with G-361 [21] and in the experiment on ARN-8 cell [22] was Active. In addition, the concentration giving a half-maximal response (EC50) in experiment [3] was 0.2 µM; in the experiment on G-361 [4], 9 µM; with G-361 [11] it was 0.2 µM; in experiment [16], 9.2 µM; in experiment [18], 7.3 µM; in the experiment with G-361 [19] it was 5.6 µM. The outcome (in experiment [6]; in the experiment with G-361 [8]; in the experiment with ARN-8 cell [17]) was inactive. Moreover, the Activity result in the experiment with ARN-8 cell [9] was “Dose-Dependent Effect”.
